Fewer inactive variants are shown than the library holds.
B1: tRNA (parent)
chain: GUUCCGUUGGCGUAAUGGUAACGCGUCUCCCUCCUAAGGAGAAGACUGCGGGUUCGAGUCCCGUACGGAACG

Variants of: B1
Assay: yeast fitness relative to wild type (ratio to wild type); higher = fitter; tRNA-Arg(CCU), competitive growth, 37 C, YPD
Method in brief: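 Variants of the tRNA-Arg(CCU) gene were chemically synthesised with a 3% per-site mutation rate across 69 sites and placed at the native genomic locus in Saccharomyces cerevisiae. Six parallel replicates of the pooled strains were competed in YPD at 37°C for 24 hours, and gene amplicons from the start and end populations were read by 100-nucleotide paired-end sequencing. Darwinian fitness relative to wild type was derived from changes in genotype frequencies. Genotypes required ≥ 100 starting reads, and estimates < 0.5 were set to 0.5.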

Row | Variant | yeast fitness
1 | C5A A69C | 0.919
2 | C4U U8A U13C A57C | ≤ 0.5
3 | C5A A20C C22A A36C A69C | ≤ 0.5
4 | C5A C22G C29A A43U G68A | ≤ 0.5
5 | C4U U13G C29U C34U | ≤ 0.5
6 | C5A A14C C49A | ≤ 0.5
7 | C5A C29G A37G G41A A43U | ≤ 0.5
8 | C5A A57G C61U | ≤ 0.5
9 | C5A A21C C34G G52A C62G | 0.565
10 | C4U U28C A36C G51A C66A | ≤ 0.5
11 | C4U U7A C30G C34G A40C A57U | ≤ 0.5
12 | C5A C49A G68C | 0.536
13 | C5A A40U | 0.849
14 | C5A C33G C34A A40C G67A | ≤ 0.5
15 | C5A C46G | 0.719
16 | C5A C46U | 0.997
17 | C5A A21C U54G C60U | ≤ 0.5
18 | C5A A14G C22G C60U C61U | ≤ 0.5
19 | C4U U7A C30G C34G A40C | 0.512
20 | C4U U35A A43U C62U G67C G68A | ≤ 0.5
21 | C5A C29G G67C | 0.588
22 | C5A C22U C27G C30G | ≤ 0.5
23 | C4U U26A C46U | 0.972
24 | C5A A15U C31G G39A A57U C60A | ≤ 0.5

Row | Variant | yeast fitness
25 | C5A C34U C49A G52A | ≤ 0.5
26 | C5A A20U C31U C61U U64A | ≤ 0.5
27 | C5A C31G G63U | ≤ 0.5
28 | C5A C31A A40C A43U A65G C66G | ≤ 0.5
29 | C5A A65G | 0.978
30 | C4U U8C U47A | 0.601
31 | C5A A20G A40G C49U | ≤ 0.5
32 | C5A C31U | 0.885
33 | C5A C31G | 0.889
34 | C5A C31A | 0.971
35 | C5A C24G C34G | ≤ 0.5
36 | C5A A15U C31G G39A G58A G67A | 0.558
37 | C5A C33U A43U C49G G50C C61U C66U | ≤ 0.5
38 | C5A A14G C24A U32C | ≤ 0.5
39 | C5A C11G C30G A36U C60A | ≤ 0.5
40 | C4U G44A U47C G56A | ≤ 0.5
41 | C4U G50A | 0.965
42 | C4U U26C A42U G50C A65U | 0.552
43 | C5A C34G A65C | ≤ 0.5
44 | C4U U32G A57G | ≤ 0.5
45 | C5A C24G G63A | ≤ 0.5
46 | C4U U7A G68A | ≤ 0.5
47 | C5A C11G G48C G67C | ≤ 0.5
48 | C5A A15U C24A G25A U47C G52C | ≤ 0.5

Row | Variant | yeast fitness
49 | C5A C30A A70U | 0.742
50 | C5A C29U C66U | 0.581
51 | C4U U8C A69U | 0.875
52 | C5A C11A C24U U26C C29U C31G | ≤ 0.5
53 | C5A C11G A45C | ≤ 0.5
54 | C5A C34G C49G U64C | ≤ 0.5
55 | C5A A14G C24A C66G | ≤ 0.5
56 | C5A A15C C27U C30U U32G U35A A37C U54A | ≤ 0.5
57 | C4U U7A C30G C34G A40C A65U | ≤ 0.5
58 | C4U U26C G44A | 0.569
59 | C5A A15C C29A C60G | ≤ 0.5
60 | C5A C22G C27G A36U A40C C66U | ≤ 0.5
61 | C5A A14G C31U | 0.721
62 | C5A C24U U64C | 0.639
63 | C5A C34G C49G A65G | ≤ 0.5
64 | C4U U16A U26C C27A U47C | ≤ 0.5
65 | C5A C24U U35C C66U | 0.549
66 | C4U U35A G44C C66U G67U A70G | ≤ 0.5
67 | C5A C11G G41C G48C | ≤ 0.5
68 | C4U U8C A36G G44C | 0.676
69 | C5A A45C | 0.81
70 | C5A C24G C49U | ≤ 0.5
71 | C4U U19A A42C | 0.825
72 | C5A C31G G56C G58C | ≤ 0.5

Row | Variant | yeast fitness
73 | C5A C31U A70G | 0.614
74 | C4U U7A A36U | 0.567
75 | C4U U7A A36G | ≤ 0.5
76 | C5A C34U | 0.786
77 | C4U U7G C11G C46G | ≤ 0.5
78 | C4U U35G A65G | 0.607
79 | C4U U54A C62U | ≤ 0.5
80 | C5A C11G C55U C61A | ≤ 0.5
81 | C4U G56A A70C | 0.754
82 | C5A C30A U64C | 0.547
83 | C5A A15G G18C C29A U54A | ≤ 0.5
84 | C4U U35G A45U | 0.583
85 | C5A C24U A69C | 0.641
86 | C5A C24G U26A C29G U32A | 0.531
87 | C4U G48C G67U A69C | ≤ 0.5
88 | C5A C34U C55A | ≤ 0.5
89 | C5A A21C C30G C34U G38C C49U C55U A70C | ≤ 0.5
90 | C5A C31U A69U | 0.786
91 | C5A A40G C46A | 0.773
92 | C4U U32A G41C A43C | ≤ 0.5
93 | C5A C22U | 0.79
94 | C5A C22G | 0.862
95 | C4U U7C A15C U16G A70G | ≤ 0.5
96 | C4U U8C A15C G63C | ≤ 0.5

Row | Variant | yeast fitness
97 | C5A C22G C49G | 0.563
98 | C5A A21U C61A C62G | ≤ 0.5
99 | C4U U13C A14G | 0.587
100 | C4U U16G A43U | 1.13
101 | C5A C31G U54C | 0.588
102 | C4U G44U | 0.757
103 | C5A A21G G23A G67C | 0.591
104 | C4U U16C C34A A42U | 0.726
105 | C4U G52C C61A | 0.581
106 | C5A C34U U35A C49A U54A | 0.661
107 | C4U U13A U59A | 0.811
108 | C5A C22A A36U A40U | ≤ 0.5
109 | C4U U32G A40C | 0.57
110 | C5A C11U C49U | ≤ 0.5
111 | C5A A21G C22G C27A C33U A40U C55G | ≤ 0.5
112 | C4U G48A G50A | 0.961
113 | C5A C22G G25A | ≤ 0.5
114 | C5A C31G A37G A70U | 0.532
115 | C4U U26A | 0.86
116 | C5A C31G C55A | ≤ 0.5
117 | C5A A20G U32G A43C A45U | ≤ 0.5
118 | C4U U7A G50C | ≤ 0.5
119 | C4U U7A A45U A57G | ≤ 0.5
120 | C4U U59A | 0.999

Row | Variant | yeast fitness
121 | C4U U59G | 0.909
122 | C5A C22A G56A | 0.525
123 | C4U U7C C29G C49A | ≤ 0.5
124 | C5A A14G U26A A37U G41A C62U | ≤ 0.5
125 | C5A C11G G25A C61A | ≤ 0.5
126 | C4U G48C A70U | 0.542
127 | C5A A15G C33A C61U G67A | ≤ 0.5
128 | C4U U13C G25A C60A C62U | ≤ 0.5
129 | C4U U19C A43U | 0.955
130 | C5A C31G A37G C62U G63C | 0.577
131 | C4U U28G C61U C62U | ≤ 0.5
132 | C4U U16C U32A G58A C60U | ≤ 0.5
133 | C5A A14U C27U C49G | ≤ 0.5
134 | C5A C27G C30U U32C A36G A37U G67A | ≤ 0.5
135 | C4U U16A A37U C49U C61G A70G | ≤ 0.5
136 | C5A C46G C49U | 0.727
137 | C5A C34G C66U | ≤ 0.5
138 | C4U U47A G51C A70U | ≤ 0.5
139 | C5A A15G C61A | ≤ 0.5
140 | C5A A14G C22G A37U | 0.683
141 | C5A A14C A43C | ≤ 0.5
142 | C5A C27U A36U | ≤ 0.5
143 | C5A A20C A21G A65G C66U | ≤ 0.5
144 | C4U U7A C46G A65C | 0.535

Row | Variant | yeast fitness
145 | C5A A15G G25A | 0.583
146 | C5A C30U G41C | ≤ 0.5
147 | C4U U64A | 0.852
148 | C4U U64G | 1.09
149 | C5A A21C A43C G48A C66A | ≤ 0.5
150 | C5A A20G C49A | 0.568
151 | C5A C46G C49A G67C | ≤ 0.5
152 | C4U U16A A37U A65U | ≤ 0.5
153 | C5A A15U U19C C31G G39A G58A G67A | ≤ 0.5
154 | C5A C11G C62G | ≤ 0.5
155 | C4U G44C G67A | 0.768
156 | C4U U32A U35C | 0.511
157 | C5A C31U A37C | 0.561
158 | C5A A37G | 0.7
159 | C4U U8A U13C C46A C61U | ≤ 0.5
160 | C5A A45U C49U | 0.64
161 | C4U U8A C33U A36U | 0.545
162 | C4U U8C A37U A45U C49U A65G | ≤ 0.5
163 | C4U U32A A69U | 0.601
164 | C4U U8A C22U | ≤ 0.5
165 | C5A C31A C55A C61A G63A | 0.671
166 | C4U U26A G52C | 0.569
167 | C5A C11U C31G A70U | ≤ 0.5

Source: the RNAGym collection of RNA variant scans (doi:10.1126/science.aae0568)
